Reference: ChEMBL document CHEMBL1143542, “Structure-activity relationships of bivalent aminoglycosides and evaluation of their microbiological activities” (2005)
In brackets after ≈: the same amount, converted by molar mass.

Experiments:
Staphylococcus aureus [1] = test: In vitro minimum inhibitory concentration against Staphylococcus aureus MRSA 3359; type: functional
Procedure, shortened: (§1)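 Broth microdilution following CLSI M100-S12. Stocks were 10 mg/mL in water, diluted in Mueller–Hinton broth to a top level of 128, then serially 2-fold in plates. Bacteria in cation-adjusted Mueller–Hinton broth were mixed 1:1 with drug and incubated 16–20 h at 35 °C. MIC was the lowest concentration with no visible growth. Run in duplicate with no-antibiotic and no-inoculum (sterility) controls.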

Pseudomonas aeruginosa [2] = test: In vitro minimum inhibitory concentration against Pseudomonas aeruginosa ATCC 27853; type: functional; procedure, shortened: as §1
Staphylococcus aureus [3] = test: In vitro minimum inhibitory concentration against Staphylococcus aureus ATCC 29213; type: functional; procedure, shortened: as §1
Pseudomonas aeruginosa [4] = test: Minimum inhibitory concentration against Pseudomonas aeruginosa PAE_NUH01; type: functional; procedure, shortened: as §1
Pseudomonas aeruginosa [5] = test: Minimum inhibitory concentration against Pseudomonas aeruginosa PAE_NUH02; type: functional; procedure, shortened: as §1
Pseudomonas aeruginosa [6] = test: Minimum inhibitory concentration against Pseudomonas aeruginosa PAE_NUH03; type: functional; procedure, shortened: as §1
Pseudomonas aeruginosa [7] = test: Minimum inhibitory concentration against Pseudomonas aeruginosa PAE_NUH04; type: functional; procedure, shortened: as §1
Pseudomonas aeruginosa [8] = test: Minimum inhibitory concentration against Pseudomonas aeruginosa PAE_NUH05; type: functional; procedure, shortened: as §1
Pseudomonas aeruginosa [9] = test: Minimum inhibitory concentration against Pseudomonas aeruginosa PAE_NUH06; type: functional; procedure, shortened: as §1
Pseudomonas aeruginosa [10] = test: Minimum inhibitory concentration against Pseudomonas aeruginosa PAE_NUH07; type: functional; procedure, shortened: as §1
Pseudomonas aeruginosa [11] = test: Minimum inhibitory concentration against Pseudomonas aeruginosa PAE_NUH17; type: functional; procedure, shortened: as §1
Pseudomonas aeruginosa [12] = test: Minimum inhibitory concentration against Pseudomonas aeruginosa PAE_NUH18; type: functional; procedure, shortened: as §1
Pseudomonas aeruginosa [13] = test: Minimum inhibitory concentration against Pseudomonas aeruginosa PAE_NUH19; type: functional; procedure, shortened: as §1
Pseudomonas aeruginosa [14] = test: Minimum inhibitory concentration against Pseudomonas aeruginosa PAE_NUH21; type: functional; procedure, shortened: as §1
Pseudomonas aeruginosa [15] = test: Minimum inhibitory concentration against Pseudomonas aeruginosa PAE_NUH22; type: functional; procedure, shortened: as §1
Enterococcus faecalis = test: In vitro minimum inhibitory concentration against Enterococcus faecalis 29212; type: functional; procedure, shortened: as §1
Escherichia coli = test: In vitro minimum inhibitory concentration against Escherichia coli ATCC 25922; type: functional; procedure, shortened: as §1
Pseudomonas aeruginosa [16] = test: Minimum inhibitory concentration against Pseudomonas aeruginosa PAE_NUH23; type: functional; procedure, shortened: as §1
Pseudomonas aeruginosa [17] = test: Minimum inhibitory concentration against Pseudomonas aeruginosa PAE_NUH24; type: functional; procedure, shortened: as §1
Pseudomonas aeruginosa [18] = test: Minimum inhibitory concentration against Pseudomonas aeruginosa PAE_NUH25; type: functional; procedure, shortened: as §1
Pseudomonas aeruginosa [19] = test: Minimum inhibitory concentration against Pseudomonas aeruginosa ATCC 27853; type: functional; procedure, shortened: as §1
Pseudomonas aeruginosa [20] = test: In vitro minimum inhibitory concentration against Pseudomonas aeruginosa PAO-1 Minimum inhibitory concentration against Pseudomonas aeruginosa PAO-1; type: functional; procedure, shortened: as §1
Pseudomonas aeruginosa [21] = test: Minimum inhibitory concentration against Pseudomonas aeruginosa PAE_NUH20; type: functional; procedure, shortened: as §1
Pseudomonas aeruginosa [22] = test: Susceptibility testing against Pseudomonas aeruginosa PAE_NUH01; R=Resistant; type: functional, organism-based
Procedure, shortened: (§2)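 Disk diffusion susceptibility profiling of P. aeruginosa reference and clinical isolates against empirically used antipseudomonal antibiotics. Each isolate was categorised as susceptible, intermediate or resistant.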

Pseudomonas aeruginosa [23] = test: Susceptibility testing against Pseudomonas aeruginosa PAE_NUH02; R=Resistant; type: functional, organism-based; procedure, shortened: as §2
Pseudomonas aeruginosa [24] = test: Susceptibility testing against Pseudomonas aeruginosa PAE_NUH03; R=Resistant; type: functional, organism-based; procedure, shortened: as §2
Pseudomonas aeruginosa [25] = test: Susceptibility testing against Pseudomonas aeruginosa PAE_NUH04; R=Resistant; type: functional, organism-based; procedure, shortened: as §2
Pseudomonas aeruginosa [26] = test: Susceptibility testing against Pseudomonas aeruginosa PAE_NUH05; R=Resistant; type: functional, organism-based; procedure, shortened: as §2
Pseudomonas aeruginosa [27] = test: Susceptibility testing against Pseudomonas aeruginosa PAE_NUH06; R=Resistant; type: functional, organism-based; procedure, shortened: as §2
Pseudomonas aeruginosa [28] = test: Susceptibility testing against Pseudomonas aeruginosa PAE_NUH07; R=Resistant; type: functional, organism-based; procedure, shortened: as §2
Pseudomonas aeruginosa [29] = test: Susceptibility testing against Pseudomonas aeruginosa PAE_NUH18; R=Resistant; type: functional, organism-based; procedure, shortened: as §2
Pseudomonas aeruginosa [30] = test: Susceptibility testing against Pseudomonas aeruginosa PAE_NUH19; R=Resistant; type: functional, organism-based; procedure, shortened: as §2
Pseudomonas aeruginosa [31] = test: Susceptibility testing against Pseudomonas aeruginosa PAE_NUH20; R=Resistant; type: functional, organism-based; procedure, shortened: as §2
Pseudomonas aeruginosa [32] = test: Susceptibility testing against Pseudomonas aeruginosa PAE_NUH21; R=Resistant; type: functional, organism-based; procedure, shortened: as §2
Pseudomonas aeruginosa [33] = test: Susceptibility testing against Pseudomonas aeruginosa PAE_NUH22; R=Resistant; type: functional, organism-based; procedure, shortened: as §2
Pseudomonas aeruginosa [34] = test: Susceptibility testing against Pseudomonas aeruginosa PAE_NUH23; R=Resistant; type: functional, organism-based; procedure, shortened: as §2
Pseudomonas aeruginosa [35] = test: Susceptibility testing against Pseudomonas aeruginosa PAE_NUH24; R=Resistant; type: functional, organism-based; procedure, shortened: as §2
Pseudomonas aeruginosa [36] = test: Susceptibility testing against Pseudomonas aeruginosa PAE_NUH25; R=Resistant; type: functional, organism-based; procedure, shortened: as §2
Pseudomonas aeruginosa [37] = test: Susceptibility testing against Pseudomonas aeruginosa ATCC 27853; S=Susceptible; type: functional, organism-based
Procedure, shortened: (§3)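 Disk diffusion susceptibility profiling against a panel of empirically used antipseudomonal antibiotics. Each strain was categorised as susceptible (S) or intermediate (I).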

Pseudomonas aeruginosa [38] = test: Susceptibility testing against Pseudomonas aeruginosa PAE_NUH17; S=Susceptible; type: functional, organism-based; procedure, shortened: as §3
Pseudomonas aeruginosa [39] = test: In vitro minimum inhibitory concentration against Pseudomonas aeruginosa PAO-1; type: functional; procedure, shortened: as §1
Pseudomonas aeruginosa [40] = test: Susceptibility testing against Pseudomonas aeruginosa ATCC 27853; R=Resistant; type: functional, organism-based; procedure, shortened: as §2
Pseudomonas aeruginosa [41] = test: Susceptibility testing against Pseudomonas aeruginosa PAE_NUH25; S=Susceptible; type: functional, organism-based; procedure, shortened: as §3
Pseudomonas aeruginosa [42] = test: Susceptibility testing against Pseudomonas aeruginosa PAE_NUH20; S=Susceptible; type: functional, organism-based; procedure, shortened: as §3

SMILES | MIC (Staphylococcus aureus [1]) [µg/mL] | MIC (Pseudomonas aeruginosa [2]) [µg/mL] | MIC (Staphylococcus aureus [3]) [µg/mL] | MIC (Pseudomonas aeruginosa [4]) [µg/mL] | MIC (Pseudomonas aeruginosa [5]) [µg/mL] | MIC (Pseudomonas aeruginosa [6]) [µg/mL] | MIC (Pseudomonas aeruginosa [7]) [µg/mL] | MIC (Pseudomonas aeruginosa [8]) [µg/mL] | MIC (Pseudomonas aeruginosa [9]) [µg/mL] | MIC (Pseudomonas aeruginosa [10]) [µg/mL] | MIC (Pseudomonas aeruginosa [11]) [µg/mL] | MIC (Pseudomonas aeruginosa [12]) [µg/mL] | MIC (Pseudomonas aeruginosa [13]) [µg/mL] | MIC (Pseudomonas aeruginosa [14]) [µg/mL] | MIC (Pseudomonas aeruginosa [15]) [µg/mL] | MIC (Enterococcus faecalis) [µg/mL] | MIC (Escherichia coli) [µg/mL] | MIC (Pseudomonas aeruginosa [16]) [µg/mL] | MIC (Pseudomonas aeruginosa [17]) [µg/mL] | MIC (Pseudomonas aeruginosa [18]) [µg/mL] | other results
NC[C@H]1O[C@H](O[C@H]2[C@H](OC[C@H](O)CNCCCCNC[C@@H](O)CO[C@@H]3[C@@H](O)[C@H](N)C[C@H](N)[C@H]3O[C@H]3O[C@H](CN)[C@@H](O)[C@H](O)[C@H]3N)[C@@H](O)[C@H](N)C[C@@H]2N)[C@H](N)[C@@H](O)[C@@H]1O | 16 (≈ 18.9 µM) | 4 (≈ 4.73 µM) | 1 (≈ 1.18 µM) | 6.3 (≈ 7.46 µM) | 6.3 (≈ 7.46 µM) | 6.3 (≈ 7.46 µM) | 3.1 (≈ 3.67 µM) | 3.1 (≈ 3.67 µM) | 6.3 (≈ 7.46 µM) | 3.1 (≈ 3.67 µM) | 32 (≈ 37.9 µM) | 8 (≈ 9.47 µM) | 8 (≈ 9.47 µM) | 16 (≈ 18.9 µM) | 16 (≈ 18.9 µM) | > 50 | 4 (≈ 4.73 µM) | 16 (≈ 18.9 µM) | 16 (≈ 18.9 µM) | 8 (≈ 9.47 µM) | MIC (Pseudomonas aeruginosa [19]): 1 µg/mL (≈ 1.18 µM); MIC (Pseudomonas aeruginosa [20]): 2 µg/mL (≈ 2.37 µM); MIC (Pseudomonas aeruginosa [21]): 16 µg/mL (≈ 18.9 µM)
C[C@H]1[C@H](NC(=O)/C(=N\OC(C)(C)C(=O)O)c2csc(N)n2)C(=O)N1S(=O)(=O)O | – | – | – | – | – | – | – | – | – | – | – | – | – | – | – | – | – | – | – | – | Activity (Pseudomonas aeruginosa [22]): Resistant; Activity (Pseudomonas aeruginosa [23]): Resistant; Activity (Pseudomonas aeruginosa [24]): Resistant; Activity (Pseudomonas aeruginosa [25]): Resistant; Activity (Pseudomonas aeruginosa [26]): Resistant; Activity (Pseudomonas aeruginosa [27]): Resistant; Activity (Pseudomonas aeruginosa [28]): Resistant; Activity (Pseudomonas aeruginosa [29]): Resistant; Activity (Pseudomonas aeruginosa [30]): Resistant; Activity (Pseudomonas aeruginosa [31]): Resistant; Activity (Pseudomonas aeruginosa [32]): Resistant; Activity (Pseudomonas aeruginosa [33]): Resistant; Activity (Pseudomonas aeruginosa [34]): Resistant; Activity (Pseudomonas aeruginosa [35]): Resistant; Activity (Pseudomonas aeruginosa [36]): Resistant; Activity (Pseudomonas aeruginosa [37]): Susceptible; Activity (Pseudomonas aeruginosa [38]): Susceptible
CN(CCCCN(C)C[C@@H](O)CO[C@@H]1[C@@H](O)[C@H](N)C[C@H](N)[C@H]1O[C@H]1O[C@H](CN)[C@@H](O)[C@H](O)[C@H]1N)C[C@@H](O)CO[C@@H]1[C@@H](O)[C@H](N)C[C@H](N)[C@H]1O[C@H]1O[C@H](CN)[C@@H](O)[C@H](O)[C@H]1N | 16 (≈ 18.3 µM) | 8 (≈ 9.16 µM) | 1 (≈ 1.15 µM) | 12.5 (≈ 14.3 µM) | 6.3 (≈ 7.22 µM) | 6.3 (≈ 7.22 µM) | 6.3 (≈ 7.22 µM) | 6.3 (≈ 7.22 µM) | 12.5 (≈ 14.3 µM) | 6.3 (≈ 7.22 µM) | > 32 | 16 (≈ 18.3 µM) | 16 (≈ 18.3 µM) | 16 (≈ 18.3 µM) | 8 (≈ 9.16 µM) | > 50 | 4 (≈ 4.58 µM) | > 32 | 32 (≈ 36.7 µM) | 8 (≈ 9.16 µM) | MIC (Pseudomonas aeruginosa [39]): 8 µg/mL (≈ 9.16 µM); MIC (Pseudomonas aeruginosa [19]): 8 µg/mL (≈ 9.16 µM); MIC (Pseudomonas aeruginosa [21]): 16 µg/mL (≈ 18.3 µM)
COc1cc(Cc2cnc(N)nc2N)cc(OC)c1OC.Cc1cc(NS(=O)(=O)c2ccc(N)cc2)no1 | – | – | – | – | – | – | – | – | – | – | – | – | – | – | – | – | – | – | – | – | Activity (Pseudomonas aeruginosa [40]): Resistant; Activity (Pseudomonas aeruginosa [22]): Resistant; Activity (Pseudomonas aeruginosa [23]): Resistant; Activity (Pseudomonas aeruginosa [24]): Resistant; Activity (Pseudomonas aeruginosa [25]): Resistant; Activity (Pseudomonas aeruginosa [26]): Resistant; Activity (Pseudomonas aeruginosa [27]): Resistant; Activity (Pseudomonas aeruginosa [28]): Resistant; Activity (Pseudomonas aeruginosa [29]): Resistant; Activity (Pseudomonas aeruginosa [30]): Resistant; Activity (Pseudomonas aeruginosa [32]): Resistant; Activity (Pseudomonas aeruginosa [33]): Resistant; Activity (Pseudomonas aeruginosa [34]): Resistant; Activity (Pseudomonas aeruginosa [35]): Resistant; Activity (Pseudomonas aeruginosa [41]): Susceptible; Activity (Pseudomonas aeruginosa [38]): Susceptible; Activity (Pseudomonas aeruginosa [42]): Susceptible
